TCR-CD3 inh: inhibitors of human TCR-CD3 interaction, primary screen, biochemical, fluorescence, TAMRA-labeled TCR probe; 360,000 compounds, 0.37% hits; AID 651800, 2012; T-cell receptor (TCR); inhibition, % at 9.4 µM; in the data active = inhibition above about 19%;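 also: recombinant mutant TCR 2C K166C tagged with TAMRA read by polarization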
PABP polyA inh: PABP poly(A) RNA binding inhibitors, primary screen, biochemical, fluorescence polarization, uHTS; AID 2014, 2009; Polyadenylate-binding protein 1 (Homo sapiens), P11940; 290,000 compounds, 1% hits; calls only at 35 µM;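 also: calls also rest on retests at 20 µM and on dose response follow-up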
eIF4H inh: human eIF4H binding inhibitors, primary screen, translation initiation inhibitor project, biochemical, uHTS, fluorescence polarization; Eukaryotic translation initiation factor 4H (Homo sapiens), Q15056; eIF4H fluorescence polarization binding assay; inhibition, % at 35 µM; 290,000 compounds, 0.94% hits; AID 2012, 2009;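 also: calls also rest on retests at 20 µM and on dose response follow-up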
RBBP9 inhibitor: human RBBP9 inhibitors, primary screen, biochemical, fluorescence polarization, FP-Rh probe, HTS. Serine hydrolase RBBP9 (Homo sapiens), O75884. inhibition, % at 7.94 µM. AID 1515, 2009. recombinant RBBP9. 220,000 compounds, 0.2% hits;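 active = inhibition above the campaign mean of all tested compounds plus 3 SD, cut at about 14% in these data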
Target sequence (O75884 whole entry, looked up): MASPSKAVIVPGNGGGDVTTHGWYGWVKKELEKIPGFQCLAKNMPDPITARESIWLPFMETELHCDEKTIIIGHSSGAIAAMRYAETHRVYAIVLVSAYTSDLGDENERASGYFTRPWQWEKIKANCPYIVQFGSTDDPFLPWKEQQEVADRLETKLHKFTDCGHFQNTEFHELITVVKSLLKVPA
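System: RBBP9 protein / Quantity: 2.5 µM RBBP9 dispensing solution, before mixing / Also added: Serine-hydrolase probe FP-Rh, 375 nM pre-mixing / Dosing: 7.94 µM single dose, 0.794% DMSO / Timing: enzyme-compound preincubation 30 min, then probe labeling 45 min, 25 °C / Signal: FP readout at 525/598 nm / Controls: DMSO-treated enzyme wells and wells lacking RBBP9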
PABP1 MLLE inh: inhibitors of PABP1 MLLE–PAM2 peptide binding, primary screen, biochemical, fluorescence polarization, FITC-PAM2, GST-MLLE; Polyadenylate-binding protein 1 (Homo sapiens), P11940; AID 588489, 2011; inhibition, % at 20 µM; 360,000 compounds, 0.36% hits; in the data active = inhibition above about 35%, passing the limit was not always enough
Numbers stand for hits; 0 = inactive; ? = inconclusive; - = no result given; + = active, no number. Only some compounds are listed: those with a hit (about 1.6% of all), similar ones and a draw of the others. Unless noted, no rule for the calls is given here.

SMILES	TCR-CD3 inh	PABP polyA inh	eIF4H inh	RBBP9 inhibitor	PABP1 MLLE inh
Cc1ccc(C)n1-c1cc(S(=O)(=O)N2CCOCC2)ccc1N1CCCC1	0	+	92	0	0
COc1ccc(NC(=S)N/N=C2\CC(C)(C)Oc3ccc(OC)cc32)cc1	0	0	0	0	37
O=C(N[C@H](Cc1ccccc1)C(=O)NCc1ccco1)[C@H]1O[C@@H](n2ccc(=O)[nH]c2=O)[C@H](O)[C@@H]1O	0	-	-	-	-
COc1ccc(NC(=O)c2ccc(-n3cncn3)c([N+](=O)[O-])c2)cc1OC	0	-	-	-	0
Fc1ccc2nc(-c3ccc(CN4CCC5(CC4)CNc4ccccc45)cc3)c(-c3ccccc3)nc2c1	0	-	-	-	-
Cc1ccc[n+](-c2nc([O-])sc2/C=N/Nc2ccc([N+](=O)[O-])cc2)c1	0	0	0	0	60
Oc1cccc(C(=S)N2CCCCC2)c1	0	0	0	0	38.4
CN1CCN(NC(=S)NC2CCCCC2)CC1	0	+	87	0	0
O=C(N/N=C/c1ccccc1O)C1(O)c2ccccc2-c2ccccc21	0	+	+	0	0
Cc1cccc(-n2c(C)cc(C=C3C(=O)c4ccccc4C3=O)c2C)c1	0	0	0	0	0
Clc1ccc(CSc2nnc(-c3ccc4c(c3)OCO4)o2)cc1	0	0	0	0	0
O=C(N/N=C/c1ccc([N+](=O)[O-])o1)C1CCCC1	0	0	0	-	0
CCCCCCCCCCCCN1CCSCCS1(=O)=O	0	-	-	-	-
CCCc1n(CC(O)COC2CCCCC2)c2ccccc2[n+]1C (stereo not given)	0	+	0	0	0
Cc1ccc(C2CC2C(=O)NNC(=S)Nc2ccc(Cl)cc2)cc1 (stereo not given)	0	0	0	0	44.1
Cc1nc(N2CCN(c3ccccc3O)CC2)c2c(-c3ccccc3)csc2n1	0	+	100.4	-	0
CCCCCN1C=CC(=C2C(=O)c3ccccc3C2=O)C=C1	0	+	88	0	0
O=C(COC(=O)c1cc2c(s1)CCC2)Nc1ccc(F)cc1	0	+	96.6	0	0
Nc1cccc(C2=Nc3cccc4cccc(c34)N2)c1	0	0	0	0	0
CC(C)[C@H](NC(=O)c1ccccc1)C(=O)N1CCC[C@H]1C(=O)NCc1ccccc1	0	-	-	-	-
CC(Nc1ccc(F)cc1)=[N+](C)CCNS(=O)(=O)c1ccc(Cl)cc1	0	+	0	-	0
Cc1csc(N/N=C/c2ccc(O)c([N+](=O)[O-])c2)n1	0	+	68	0	0
Oc1[nH]c(=S)sc1C=C1N=c2ccccc2=N1	0	0	0	0	0
O=C1c2ccccc2-c2onc3c(Oc4ccccc4)cc(O)c1c23	-	+	85.3	0	-
Cc1[nH]n(-c2ccccc2)c(=O)c1C(c1ccc(C(=O)O)cc1)c1c(C)[nH]n(-c2ccccc2)c1=O	0	0	0	0	45.3
SMILES	TCR-CD3 inh	PABP polyA inh	eIF4H inh	RBBP9 inhibitor	PABP1 MLLE inh
Nc1[nH]c(C(=O)c2ccccc2)c(-c2ccc3ccccc3c2)c1C(=O)NC1CC1	0	-	-	-	-
COC(=O)c1sc(NC(=S)NC(=O)c2ccccc2)nc1C	0	0	0	0	0
CCCCN(CCCC)CCCNC(=O)Cn1cc(C)c(=O)[nH]c1=O	0	-	-	-	-
CCOC(=O)CN1C(=O)/C(=C2\SC(=S)N(NC(=O)c3cccnc3)C2=O)c2ccccc21	0	0	0	-	43
COc1ccc(/C=N/c2c(-c3ccco3)nc3ccccn23)cc1OC	0	?	?	0	47
Cn1c(SCc2nnc(-c3ccccc3)o2)nc2ccccc21	0	0	0	0	0
Nc1nnc(CC(=O)N/N=C\c2ccc(-c3cccc(Cl)c3)o2)s1	0	0	0	0	0
COc1ccc(OC)c(S(=O)(=O)NCCCN2CCOCC2)c1	0	-	-	-	0
N#C/C(=C/c1ccc(N2CCCCC2)o1)C(=O)Nc1ccc(Cl)cc1	0	0	127	0	0
COc1cccc(CNC(=O)[C@H]2CCCN2C(=O)[C@H]2CCCN2C(=O)N2CCOCC2)c1	0	-	-	-	-
Cc1ccc(-n2c(C)nc3oc4ccccc4c(=O)c3c2=O)cc1	0	+	40.1	0	0
Cc1ccc(-n2ccnc(SCC(=O)NC3CCCCC3)c2=O)cc1F	0	-	-	-	40.7
c1ccc(Cn2cc(CCOCc3ccccn3)c3ccccc32)cc1	0	-	-	-	-
CCN(CC)c1ccc(N2C(=O)CSC2=S)cc1	0	0	61.5	0	0
Nc1cc(-c2cccc(Br)c2)nn1Cc1ccccc1	0	0	+	0	0
COc1cc(NC(=O)CSc2ccc(-c3ccco3)nn2)cc(OC)c1	0	0	59.7	-	0
O=C(Nc1sc2c(c1C(=O)O)CCC2)C(=O)N1CCOCC1	0	+	85.5	-	0
CCOC(=O)c1ccc[n+](CC(=O)c2ccccc2)c1	0	+	59.0	0	0
O=C(NCCCO)/C(=C/c1ccco1)NC(=O)c1ccc(Br)o1	0	0	57.7	0	0
COc1ccc(NC(=O)c2cccc(S(=O)(=O)N3CCOCC3)c2)cn1	0	+	73.1	0	0
O=C(Nc1ccccc1)OC[C@@H]1CSCCS(=O)(=O)N1	0	-	-	-	-
CC(C)(C)S(=O)N1C[C@H]2CC(=O)C=C2[C@@H]1CCO (stereo not given in full)	0	-	-	-	-
N#Cc1c(SCC(=O)Nc2cccc(F)c2)sc2c(O)cc(=O)[nH]c12	0	0	0	-	0
C[N+]1(CC(=O)OCCCC2CCCCC2)CCCC1	0	+	0	0	0
CN(c1ccc(OCC(=O)OCC(=O)Nc2ccccc2)cc1)S(=O)(=O)c1cccs1	0	+	+	0	0
SMILES	TCR-CD3 inh	PABP polyA inh	eIF4H inh	RBBP9 inhibitor	PABP1 MLLE inh
O=C1CSC(=S)N1c1cccnc1	0	0	0	0	39.8
CC(C)c1[nH]nc2c1C(c1cccc(C(F)(F)F)c1)N(Cc1ccccc1)C2=O (stereo not given)	0	-	-	-	-
Cn1nnc(NC(=S)NC(=O)c2ccc3ccccc3c2)n1	0	-	-	-	48.5
COCCCNC(=O)C[C@H]1C[C@@]2(C(=O)OC)C(=C[C@H](C(C)(C)C)O[C@@H]2C)N(CCC2=CCCCC2)C1=O	0	-	-	-	-
O=C(COC(=O)c1cncc(Br)c1)Nc1nnc(-c2ccccc2)o1	0	0	70	-	0
COC(=O)C1=C(C)NC(=O)/C1=C\N(C)C	0	+	79	0	43
Cc1ccc(N2C(=O)C3C4C=CC(CNC(=S)Nc5cccc(Cl)c5)(O4)C3C2=O)cc1 (stereo not given)	0	0	0	0	41

Screening results: PubChem, several laboratories
